ChEMBL document CHEMBL4706530, “Synthesis, inhibitory activity and in silico docking of dual COX/5-LOX inhibitors with quinone and resorcinol core” (Eur J Med Chem, 2020)
Active and inactive are the calls of the source.

Tests used:
[1] = biological target: T1, Prostaglandin G/H synthase 2 (Homo sapiens) (UniProt P35354); experiment: Inhibition of human recombinant COX-2 assessed as reduction in PGE2 level using 10 uM arachidonic acid as substrate at 20 uM preincubated with enzyme for 5 mins followed by substrate addition and measured after 20 mins by ELISA relative to control; details: time 25.0 min
T1 sequence (whole entry): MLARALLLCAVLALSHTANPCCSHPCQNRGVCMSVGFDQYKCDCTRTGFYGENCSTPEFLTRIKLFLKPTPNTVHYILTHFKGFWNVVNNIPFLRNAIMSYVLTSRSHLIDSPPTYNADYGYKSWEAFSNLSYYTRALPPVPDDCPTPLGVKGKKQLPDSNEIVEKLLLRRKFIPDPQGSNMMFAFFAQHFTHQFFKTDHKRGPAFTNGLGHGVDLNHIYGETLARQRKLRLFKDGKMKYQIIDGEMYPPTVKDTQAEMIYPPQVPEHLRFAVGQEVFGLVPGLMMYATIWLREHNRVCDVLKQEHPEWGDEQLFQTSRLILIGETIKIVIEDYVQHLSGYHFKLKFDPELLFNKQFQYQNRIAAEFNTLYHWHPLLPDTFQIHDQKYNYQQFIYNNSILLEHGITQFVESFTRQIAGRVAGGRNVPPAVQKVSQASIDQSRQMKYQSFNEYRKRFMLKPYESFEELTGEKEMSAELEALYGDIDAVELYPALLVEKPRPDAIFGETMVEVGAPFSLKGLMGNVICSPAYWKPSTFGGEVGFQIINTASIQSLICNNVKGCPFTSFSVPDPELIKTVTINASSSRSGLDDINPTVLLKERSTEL
Procedure, shortened: (§1)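 Enzyme in 100 mM Tris pH 8.0 with 5 µM porcine hematin, 18 mM L-epinephrine and 50 µM Na2EDTA. Compound in DMSO (DMSO blank) 5 min at room temperature. Arachidonic acid (10 µM) added, 20 min at 37°C. Stopped with 10% formic acid, diluted 1:15, PGE2 measured by ELISA at 405 nm as % inhibition versus blank. At least three experiments in at least duplicate. Non-active below 50% inhibition at 20 µM.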

[2] = biological target: T2, Polyunsaturated fatty acid 5-lipoxygenase (Homo sapiens, UniProt P09917); experiment: Inhibition of human recombinant 5-LOX assessed as reduction in LTB4 level using 800 uM arachidonic acid as substrate preincubated with enzyme for 10 mins followed by substrate addition and measured after 10 mins by ELISA
T2 sequence (P09917 whole entry): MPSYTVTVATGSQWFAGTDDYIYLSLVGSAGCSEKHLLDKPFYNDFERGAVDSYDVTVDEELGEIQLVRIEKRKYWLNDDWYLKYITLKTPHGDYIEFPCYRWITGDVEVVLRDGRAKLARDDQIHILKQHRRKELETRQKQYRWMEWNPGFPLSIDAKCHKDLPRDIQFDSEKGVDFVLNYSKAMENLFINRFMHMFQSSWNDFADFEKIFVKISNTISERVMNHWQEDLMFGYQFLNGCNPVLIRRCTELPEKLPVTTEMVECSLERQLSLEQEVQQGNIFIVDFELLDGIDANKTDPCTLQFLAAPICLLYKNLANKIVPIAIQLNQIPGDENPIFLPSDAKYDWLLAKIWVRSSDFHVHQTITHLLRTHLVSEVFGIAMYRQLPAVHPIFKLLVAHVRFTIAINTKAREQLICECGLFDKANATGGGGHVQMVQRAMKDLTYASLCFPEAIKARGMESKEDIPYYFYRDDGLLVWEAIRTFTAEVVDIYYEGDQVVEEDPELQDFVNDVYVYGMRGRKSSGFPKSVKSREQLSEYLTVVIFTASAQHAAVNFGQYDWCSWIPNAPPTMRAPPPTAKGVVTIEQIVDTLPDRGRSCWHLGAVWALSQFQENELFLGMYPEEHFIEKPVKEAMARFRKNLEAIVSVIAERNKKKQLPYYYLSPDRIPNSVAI
Procedure, shortened: (§2)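 Human recombinant 5-LOX, 1 unit per reaction, in PBS pH 7.4 containing 1 mM Na2EDTA and 200 µM ATP. Compound in DMSO (DMSO blank) held 10 min at 4°C. CaCl2 added, reaction started with arachidonic acid (800 µM solution) for 10 min at 37°C. Formic acid stop, 1:15 dilution, LTB4 measured by ELISA as % inhibition versus blank. At least three experiments in at least duplicate.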

[3] = biological target: T3, Prostaglandin G/H synthase 1 (Ovis aries) (UniProt P05979); experiment: Inhibition of ovine COX-1 assessed as reduction in PGE2 level using 10 uM arachidonic acid as substrate at 20 uM preincubated with enzyme for 5 mins followed by substrate addition and measured after 20 mins by ELISA relative to control; details: time 25.0 min; procedure, shortened: as §1
T3 sequence (whole entry): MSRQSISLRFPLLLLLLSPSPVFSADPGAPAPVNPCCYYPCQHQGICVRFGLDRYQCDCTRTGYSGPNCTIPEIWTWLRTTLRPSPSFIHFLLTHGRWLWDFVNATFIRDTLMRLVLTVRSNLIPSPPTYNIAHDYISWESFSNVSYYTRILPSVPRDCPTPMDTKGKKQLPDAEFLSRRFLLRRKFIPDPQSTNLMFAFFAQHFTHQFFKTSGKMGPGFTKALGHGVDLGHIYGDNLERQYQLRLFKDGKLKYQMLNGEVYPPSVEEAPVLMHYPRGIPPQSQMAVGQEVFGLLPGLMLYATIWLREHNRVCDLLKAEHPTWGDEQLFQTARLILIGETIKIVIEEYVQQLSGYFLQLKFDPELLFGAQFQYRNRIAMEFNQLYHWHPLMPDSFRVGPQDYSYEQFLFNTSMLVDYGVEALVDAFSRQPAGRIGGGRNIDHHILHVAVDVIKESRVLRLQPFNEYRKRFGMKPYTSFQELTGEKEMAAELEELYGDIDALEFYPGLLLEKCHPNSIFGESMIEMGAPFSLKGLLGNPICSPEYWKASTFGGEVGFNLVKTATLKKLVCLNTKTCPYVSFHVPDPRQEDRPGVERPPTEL

[4] = biological target: T4, Prostaglandin G/H synthase 1 (Ovis aries, UniProt P05979); experiment: Inhibition of ovine COX-1 assessed as reduction in PGE2 level using 10 uM arachidonic acid as substrate preincubated with enzyme for 5 mins followed by substrate addition and measured after 20 mins by ELISA; procedure, shortened: as §1
T4 sequence (P05979 whole entry): T3 sequence (whole entry)

[5] = biological target: T5, Prostaglandin G/H synthase 2 (Homo sapiens, UniProt P35354); experiment: Inhibition of human recombinant COX-2 assessed as reduction in PGE2 level using 10 uM arachidonic acid as substrate preincubated with enzyme for 5 mins followed by substrate addition and measured after 20 mins by ELISA
T5 sequence (P35354 whole entry): T1 sequence (whole entry)

[6] = Selectivity index, ratio of IC50 for ovine COX-1 to IC50 for human recombinant COX-2
[7] = Antioxidant activity assessed as radical scavenging activity measured after 30 mins by DPPH assay; type: functional
Procedure, shortened: (§3)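 Test compounds in methanol, two-fold serial dilution to final 3.125–400 µM, incubated 30 min with DPPH in methanol (stated final […]) at room temperature in the dark. Absorbance read at 517 nm. Trolox and L-ascorbic acid served as positive references. Activity expressed as EC50.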

[8] = biological target: T2, Polyunsaturated fatty acid 5-lipoxygenase; experiment: Inhibition of human recombinant 5-LOX assessed as reduction in LTB4 level using 5 to 80 uM arachidonic acid as substrate preincubated with enzyme for 10 mins followed by substrate addition and measured after 10 mins by ELISA
Procedure, shortened: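 Human recombinant 5-LOX, 1 unit per reaction, in PBS pH 7.4 with 1 mM Na2EDTA and 200 µM ATP. Compound in DMSO preincubated 10 min at 4°C. CaCl2 added, then arachidonic acid at final 5, 20 or 80 µM, 10 min at 37°C. Stopped with 10% formic acid, diluted 1:15, LTB4 measured by ELISA. Inhibition calculated versus blank at the matching AA level.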

[9] = Antioxidant activity assessed as radical scavenging activity at 400 uM measured after 30 mins by DPPH assay; type: functional; procedure, shortened: as §3
[10] = biological target: T4, Prostaglandin G/H synthase 1; experiment: Competitive inhibition of ovine COX-1 assessed as reduction in PGE2 level using 50 nM arachidonic acid as substrate preincubated with enzyme for 5 mins followed by substrate addition and measured after 20 mins by ELISA
Procedure, shortened: (§4)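 Substrate-dependence test. Enzyme in 100 mM Tris pH 8.0 with 5 µM porcine hematin, 18 mM L-epinephrine and 50 µM Na2EDTA. Compound in DMSO (DMSO blank) preincubated 5 min at room temperature. Arachidonic acid added to final 50, 250 or 1250 nM, then 20 min at 37°C. Stopped with 10% formic acid, diluted 1:15, PGE2 quantified by ELISA at 405 nm. Inhibition calculated versus blank at the same AA level.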

[11] = biological target: T4, Prostaglandin G/H synthase 1; experiment: Competitive inhibition of ovine COX-1 assessed as reduction in PGE2 level using 250 nM arachidonic acid as substrate preincubated with enzyme for 5 mins followed by substrate addition and measured after 20 mins by ELISA; procedure, shortened: as §4
[12] = biological target: T4, Prostaglandin G/H synthase 1; experiment: Competitive inhibition of ovine COX-1 assessed as reduction in PGE2 level using 1250 nM arachidonic acid as substrate preincubated with enzyme for 5 mins followed by substrate addition and measured after 20 mins by ELISA; procedure, shortened: as §4
[13] = biological target: T6, Polyunsaturated fatty acid 5-lipoxygenase (Homo sapiens) (UniProt P09917); experiment: Inhibition of human recombinant 5-LOX assessed as reduction in LTB4 level using 800 uM arachidonic acid as substrate at 5 uM preincubated with enzyme for 10 mins followed by substrate addition and measured after 10 mins by ELISA relative to control; details: time 20.0 min
T6 sequence (whole entry): T2 sequence (P09917 whole entry)
Procedure, shortened: as §2, with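 “duplicate. Non-active cutoff below 50% inhibition at 5 µM.” for “duplicate.”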

Row | IC50 [2] [nM] | IC50 [4] [nM] | IC50 [5] [nM] | Ratio IC50 [6] | SMILES | further results
1 | 940 |  |  |  | CCCCCc1cc(O)cc(OC)c1O | inhibition [1]: < 50%; inhibition [3]: < 50%
2 | 3720 | 5420 | 4650 | 1.17 | CCCCCc1cccc(OC)c1O | 
3 | 1010 | 15800 | 5820 | 2.71 | CCCCCC1=CC(=O)C=C(OC)C1=N | 
4 | 170 |  |  |  | COC1=CC(=O)C=C(Br)C1OC(C)=O (configuration not stated) | inhibition [1]: < 50%; EC50 [7]: 45600 nM; inhibition [3]: < 50%
5 | 1370 | 18900 | 1900 | 9.96 | CCCCCC1=CC(=O)C=C(OC)C1=O [Primin] | 
6 |  |  |  |  | Cc1c(C)c2c(c(C)c1O)CCC(C)(C(=O)O)O2 (configuration not stated) [TROLOX] | EC50 [7]: 32500 nM
7 | 340 | 1070 | 570 | 1.88 | CCCCCCCCCCCC1=CC(=O)C=C(OC)C1=O | IC50 [8]: 710 nM; Activity [9]: inactive; IC50 [10]: 800 nM; IC50 [11]: 2770 nM; IC50 [12]: > 20000 nM
8 |  | 2380 | 2740 | 0.87 | CCCCCCCCCCCCCc1cc(O)cc(O)c1 | inhibition [13]: < 50%
9 |  | 5610 | 2360 | 2.38 | CCCCCCCCCCCCCCCc1cc(O)cc(O)c1 [CARDOL] | inhibition [13]: < 50%
10 | 1090 |  |  |  | CCCCCc1cc(OC(C)=O)cc(OC)c1OC(C)=O | inhibition [1]: < 50%; inhibition [3]: < 50%
11 | 1490 | 3380 | 1550 | 2.18 | CCCCCCCCCCCCCc1cc(O)cc(OC)c1O | 
12 |  |  | 15900 |  | CCCCCc1cc(O)cc(OC)c1 | inhibition [13]: < 50%; inhibition [3]: < 50%
13 |  |  |  |  | O=C1O[C@H]([C@@H](O)CO)C(O)=C1O [ASCORBIC ACID] | EC50 [7]: 31100 nM
14 | 1140 | 6110 | 4810 | 1.27 | COc1cc(O)cc(Br)c1O | 
15 | 140 | 2650 | 2710 | 0.98 | CCCCCCCCCCCCCCCc1cc(O)cc(OC)c1O | 
16 | 1020 |  |  |  | CCCCCCCCCCCCCc1cc(OC(C)=O)cc(OC)c1OC(C)=O | inhibition [1]: < 50%; inhibition [3]: < 50%
17 | 280 | 1070 | 550 | 1.95 | CCCCCCCCCCCc1cc(O)cc(OC)c1O | 
18 | 1670 | 15600 | 4480 | 3.47 | COC1=CC(=O)C=C(Br)C1=O | 
19 | 1050 | 250 | 880 |  | CCCCCCCCCCCCCC1=CC(=O)C=C(OC)C1=O | 
20 | 790 |  | 8970 |  | CCCCCCCCCCCCCCCC1=CC(=O)C=C(OC)C1=O | inhibition [3]: < 50%

Row | SMILES | IC50 [2] [nM] | IC50 [4] [nM] | IC50 [5] [nM] | Ratio IC50 [6] | further results
21 | CCCCCc1cc(O)cc(O)c1 [WHILE OLIVETOL] |  | 13600 | 17300 | 0.79 | inhibition [13]: < 50%
